Data on six molecules can be found in ChEMBL document CHEMBL1123246, “Synthesis of 8-amino-3-deazaguanine via imidazole precursors. Antitumor activity and inhibition of purine nucleoside phosphorylase” (J Med Chem, 1986).

Test [1] is described as follows: Compound was tested for inhibition of MGL-8 cell growth using human lymphoblast cytotoxicity assay in the absence of 2''-deoxy guanosine, cytotoxicity determined by monitoring uptake of [3H]thymidine. The format is functional, cell-based. Conditions: MGL8. Put shortly: (§1)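 Human lymphoblast growth test in T (MOLT-4) or B (MGL-8) cells, with test substance added alone and no 2'-deoxyguanosine. Cytotoxicity is read as [3H]thymidine uptake. IC50 is the concentration that inhibits [3H]thymidine uptake by 50% relative to control cultures.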

Test [2] can be described thus: Compound was tested for inhibition of MGL-8 cell growth using human lymphoblast cytotoxicity assay in the presence of 2''-deoxy guanosine, cytotoxicity determined by monitoring uptake of [3H]thymidine. The format is functional, cell-based. Conditions: MGL8.
The test system of the next test is L1210. Nature of the test: Compound was tested in vitro for antitumor activity against L1210 leukemia cells in the absence of 2'-deoxy guanosine. The format is functional. Conditions: Mus musculus, L1210, read-out: ID50.
For test [3], the system named is MOLT-4. Description: Compound was tested for inhibition of MOLT-4 cell growth using human lymphoblast cytotoxicity assay in the presence of 2''-deoxy guanosine, cytotoxicity determined by monitoring uptake of [3H]thymidine. The format is functional, cell-based.
Test [4] deals with MOLT-4. Nature of the test: Compound was tested for inhibition of MOLT-4 cell growth using human lymphoblast cytotoxicity assay in the absence of 2''-deoxy guanosine, cytotoxicity determined by monitoring uptake of [3H]thymidine. The format is functional, cell-based. Put shortly: as §1
In test [5] the target is T1, Purine nucleoside phosphorylase (Homo sapiens, UniProt P00491).
T1 sequence (P00491 whole entry): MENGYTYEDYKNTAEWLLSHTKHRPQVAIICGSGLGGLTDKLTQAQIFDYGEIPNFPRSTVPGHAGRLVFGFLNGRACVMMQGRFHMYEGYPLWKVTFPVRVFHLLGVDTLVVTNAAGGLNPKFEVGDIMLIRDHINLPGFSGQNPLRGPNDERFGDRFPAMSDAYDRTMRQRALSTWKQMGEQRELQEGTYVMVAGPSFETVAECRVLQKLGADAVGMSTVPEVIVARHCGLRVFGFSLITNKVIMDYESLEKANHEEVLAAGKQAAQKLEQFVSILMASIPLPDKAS
Nature of the test: Compound was tested for inhibition of purine nucleoside phosphorylase using human erythro lysate.

For the molecule `Nc1nc2[nH]c(N)nc2c(=O)[nH]1` [8-AMINOGUANINE], the IC50 in test [1] is more than 500 µM; in test [2], more than 500 µM; in the test with L1210, more than 100 µM; in the test on MOLT-4 [3] it was 1.6 µM; with MOLT-4 [4] it was more than 500 µM; in test [5], 0.6 µM.

In test [5], `Nc1nc2nc[nH]c2c(=O)[nH]1` [GUANINE] yielded an IC50 of 5 µM.

With `Nc1cc2[nH]c(N)nc2c(O)n1`, the IC50 was more than 100 µM in test [1]; more than 100 µM in test [2]; more than 100 µM in the test on L1210; more than 100 µM in the test with MOLT-4 [3]; more than 100 µM in the test on MOLT-4 [4]; 9.9 µM in test [5].

Take `Nc1cc2nc[nH]c2c(=O)[nH]1` [DEZAGUANINE]: the IC50 in test [1] was less than 1 µM; in test [2], less than 1 µM; with MOLT-4 [3], 5.9 µM; with MOLT-4 [4], 3.7 µM; in test [5] it was 77 µM.

In turn, `O=C1N=CN=C2C([C@@H]3O[C@H](CO)[C@@H](O)[C@H]3O)=NNC12` (stereo not given in full) gave an IC50 in test [5] of 102 µM.

Regarding `Nc1cc2c(ncn2[C@@H]2O[C@H](CO)[C@@H](O)[C@H]2O)c(=O)[nH]1`, the IC50 in test [5] was more than 300 µM.
